Data on 38 variants can be found in the RNAGym collection of RNA variant scans (doi:10.1126/science.aae0568).

This sample holds only a part of the variants without activity.

First the molecules themselves.
B1: tRNA (parent)
chain: GUUCCGUUGGCGUAAUGGUAACGCGUCUCCCUCCUAAGGAGAAGACUGCGGGUUCGAGUCCCGUACGGAACG

The variants in this series derive from B1. The series is described as follows: yeast fitness relative to wild type (ratio to wild type); higher = fitter; tRNA-Arg(CCU), competitive growth, 37 C, YPD. The procedure, abridged: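 Genotype frequency changes were the basis for Darwinian fitness relative to wild type. The frequencies came from 100-nucleotide paired-end sequencing of gene amplicons from the start population and each end population of pooled yeast strains with tRNA-Arg(CCU) gene variants at the native locus. Competition ran in YPD at 37°C for 24 hours in six replicates, genotypes needed ≥ 100 starting reads, and estimates < 0.5 were set to 0.5.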
For the variant GUUCCGUGGGCGUAAAGCUAAGGCGUCUCCCUCCUAAGGAGAAGACUGCGGGUUCGAGUCCCGUACGGAACG [U8G U16A G18C C22G], the yeast fitness is ≤ 0.5.
For GUUCCGUGGGCGUAAUGGUAACGCGUCUCCCUCCUAAGGAGAAGACUGCGGAUUCGAGUCCCGUACGGAUCG [U8G G52A A70U], the yeast fitness is ≤ 0.5.
The result for GUUCCGUGGGCGUAAUGGUAACGCCUCUCCCUCCUGAGGAGAAGACUACGGGUUCGAGUACCGUACGGAACG [U8G G25C A36G G48A C60A] reads ≤ 0.5; that for GUUCCGUUAGCGUCAUGGUAACGCGUCUCCCUCCUAAGGAGAAGACUGCGGGUUCGAAUCCCGUACGGAACG [G9A A14C G58A], 0.546; that for GUUCCGUGGGCGUAAUGGUAACGCGUCUCCCUCCUAAGGAGAAGACUGCGGGCUCGAGUCCCGUACGGAACG [U8G U53C], 0.806.
Take GUUCCGUGGGCGUAAUGGUAACGCGUCUCCCUCCAAAGGAGAAGACUGCGGGUUCGAGUCCCGUACGGACCG [U8G U35A A70C]: the yeast fitness was found to be 0.524.
GUUCCGUGGCUGUAAUGGUAACGCGUCUCCCUCCUAGGGAGAAGACUGCGGGUUCGAGCCCCGUACGGAACG [U8G G10C C11U A37G U59C]: the yeast fitness was ≤ 0.5.
Take GUUCCGUGGGCGUAAUAGUCAGGCGUCUGCCUCGUAAGGAGAAGACUGCGGGUUCGAGUCCCGUACGGAACG [U8G G17A A20C C22G C29G C34G]: the yeast fitness stood at 0.549.
As to GUUCCGUGGGCGUAAUGGUAACGCGUCUCCCUCCUAAGGAGAAGACUGCGGAUUCGAGUCCCGUACGGAACG [U8G G52A], the yeast fitness was determined as 0.512.
The result for GUUCCGUGGGCGUAAUGGUAACCCGUCUCCCUCCUAGGGAGAAGACUGCGGGUUCGAGUCCCGUACGGAGCG [U8G G23C A37G A70G] reads 0.631; that for GUUCCGUGGGCGUAAUGGUAACGCCUCUCCCUCCUGAGGAGAAGACUACGGGUUCGAGUCCCGUACGGAACG [U8G G25C A36G G48A], ≤ 0.5.
In the case of GUUCCGUGGGCGUAAUGGUAACGCGACUCCCUCCUAAGGAGAAGACUGCGGGUUCGAGUCCCGUACCGAACG [U8G U26A G67C], the yeast fitness was ≤ 0.5.
For GUUCCGUGGGCGUAAUGGUAACGCGUCUCCCUCCUAAGGAGAAGACUGCGCGUUCGAGUACCGUACGGAACG [U8G G51C C60A] the value was ≤ 0.5; for GUUCCGUGGGCGUAAUGCUAACGCGUCUCCCUCCUAAGGAGAAGACUGUGGGUUCGAAUCCCGUACAGAACG [U8G G18C C49U G58A G67A], ≤ 0.5.
On to GUUCCGUGGGCGUAAUGGUAACGCGUCUCCCUCCUAACCGGAAAAGUGCGGAUUCGAGUCCCGUACGGAACG [U8G G38C G39C A40G G44A C46G G52A], for which the yeast fitness is ≤ 0.5.
For GUUCCGUGGGCGUAAUGGUAACGCGUCUCCCUCCUAAAGAGAAGACUGCGGGUUCGAGUCCCGUACGGAACG [U8G G38A] the value was 0.57; for GUUCCGUGGGCAUAAUGGUAACGCGUCUCCCUCCUAAGGAGAAGACUGCCGCUUUGAGUCCCGUACGGAACG [U8G G12A G50C G52C C55U], 0.618.
Consider GUUCCGUGGGCGUAAUGGUAACGCGUCUCCCUCCUAAAGAGAAGACUGCGGGUUCGAGUCCCGUACGGUACG [U8G G38A A69U], for which the yeast fitness was 0.507.
On to GUUCCGUGGGCCUAAUGGUAACGCGUCUCCCUCCUAAGGAGAAGACUGCGGGUUAGAGUCCCGUACGGAACG [U8G G12C C55A], for which the yeast fitness was ≤ 0.5.
With GUUCCGUGGACGUAAUGGUAACGCGUCUCCCUCCUAAGGAGAAGACUGCGGGUUCGAGUCCGGUACGGAACG [U8G G10A C62G], the yeast fitness is ≤ 0.5.
The result for GUUCCGUGGGCGGAAUGGUAACGCGUCUCCCUCCUAUGGAGAAGACUGCGGGUUCGAGUCCCCUACGGAACG [U8G U13G A37U G63C] reads ≤ 0.5; that for GUUCCGUGGGCGUAAUGGUAACGCGUCCCCCUCCUAACGAGAAGACUGCGGGUUCGAGUCCUGUACGGAACG [U8G U28C G38C C62U], ≤ 0.5; that for GUUCCGUGGGCGUAAUAGUAACGCGUCUCCAUCCUAAGGAGAAGACUGCGGGUUCGAGUCCCGUACGGAACG [U8G G17A C31A], ≤ 0.5.
In the case of GUUCCGUGGGCGUAAUGCUAACGCGUCUCCCUCCUAGGGGGAAGACUGCGGGUUCGAGUCCCCUACGGAACG [U8G G18C A37G A40G G63C], the yeast fitness amounted to 0.506.
Turning to GUUCCGUGGGCGUAAUGGUAACGCGUCUCCCCGCUAAGGAGAUGACUCCGGGUUAGAGUCCCGUACGGAACG [U8G U32C C33G A43U G48C C55A], the yeast fitness was ≤ 0.5.
Consider GUUCCGUGGGCGUAAUGGAAACGCGUCUCCCUCCUAAGGAGAAGACUGCGGGUACGUGUCCCGUACGCAACG [U8G U19A U54A A57U G68C], for which the yeast fitness was ≤ 0.5.
For the variant GUUCCGUGGGCAUAAUGGUAACGCGUCUCCCUCCUAAAGAGAAGACUGCGGGUUCGAGUCCCGUACGGUACG [U8G G12A G38A A69U], the yeast fitness is ≤ 0.5.
With GUUCCGUGGGCGUAAUGGUAACGCGUCUCCCCCGUAAGGAGAAGACUGCGGGUUCGAGUCCCGUACGAAACG [U8G U32C C34G G68A], the yeast fitness turned out to be 0.598.
Take GUUCCGUGGGCGAAAUGGUAACGCGUCUCUCUCCUAAGCAGAAGACUGCGGGUUGGAGUCCCGUACGGAACG [U8G U13A C30U G39C C55G]: the yeast fitness worked out at 0.526.
Regarding GUUCCGUGGGCGUAAUGGUAACGCGACUCCCUCCUAAGGAGAAGACUGCGGGUUCGAGUCCCGUACGCAACG [U8G U26A G68C], the yeast fitness was ≤ 0.5.
With GUUCCGUGGGCGUAAUGGUAACGCGUCUCCCUCCGAAGGAGAAGACUGCGGGUUGGAGUCCCGUACGGAACG [U8G U35G C55G], the yeast fitness is ≤ 0.5.
As to GUUCCGUGGGCGUAACGGUAACGCGUCUCCCUCCUAAGGAGAAGACUGCGGGUUCGAGUCCCGUACGGAACG [U8G U16C], the yeast fitness turned out to be 0.6.
For GUUCCGUGGGCGUAAUGGUAACGCGUCUCCCGCCUAAAGAGAAGACUGCGGGUUCCAGUCCCGUACGGAACG [U8G U32G G38A G56C] the value was ≤ 0.5; for GUUCCGUGGGCAUAAUGGUAACGCGUCUCCCUCCUAAGGAGAAAACUGCGGGUUCGAGUCCCGUACGGAACG [U8G G12A G44A], 0.566; for GUUCCGUUAGCGUGAUGGUAACGCGUCUCCCUCCUAAGGAGAAGACUGCGGGUUCGAGUCCCGUACGGAACG [G9A A14G], 0.908.
On to GUUCCGUUAGCGUCAUGGUAACGCGUCUCCCUCCUAAGGAGAAGACUGCGGGUUCGAGUCCCGUACGGAACG [G9A A14C], for which the yeast fitness came to 0.591.
On to GUUCCGUGGGCCUAAUGGUAACGCGUCUCCCUCCUAAGAAGAAGACUGCGGGUUCGAGUCCCGUACGGAACG [U8G G12C G39A], for which the yeast fitness is ≤ 0.5.
With GUUCCGUGGGCGUAAUGGUAACGCGUCUCCCUCCAAAGGAGAAGACUGCGGGUACGAGUCCCGUACGGAACG [U8G U35A U54A], the yeast fitness turned out to be 0.548.
